Assay results taken from PubChem BioAssay.
Values without a mark were called inactive. This is one part of the list. Calls of active or inactive are those of the source.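 How the source made its calls, unless noted: active means current rise at least 3 SD above the untreated control mean in each of two repeat wells; inactive means the rest.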

Legend:
[1] = thallium flux activation in parental CHO cells, counter-screen for KCNQ1 potentiator project (AID 493006;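 active means duplicate-averaged activation above buffer control mean plus 5 SD of those controls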;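 on activation: fluorescence ratio of max minus min over baseline after K+ and Tl+ depolarization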); conditions: parental CHO-K1 cells, FluxOR thallium flux, at 10 µM; stronger effect = higher value
Outline: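 Material: untransfected host CHO-K1 cells with FluxOR thallium dye. Timing: overnight 37 °C plating, 90 min RT dye, 20 min compound. Detection: kinetic FluxOR fluorescence, 10 s baseline, 110 s after stimulus. Read-out basis: max-minus-min fluorescence over baseline, percent of buffer-to-R-L3 span. Replicates: duplicate wells per compound, percent values averaged.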

[2] = target: Potassium voltage-gated channel subfamily KQT member 1 (Homo sapiens) (UniProt P51787); assay: KCNQ1 potassium channel potentiators, confirmation, FluxOR thallium flux, CHO cells, duplicates (AID 493007;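 active means potentiation averaged over duplicate wells exceeding buffer-only control mean by more than 3 SD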;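 on outcome: cells depolarized by a potassium plus thallium sulfate stimulus after compound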); conditions: KCNQ1 cell line, FluxOR thallium flux fluorescence, at 10 µM; stronger effect = higher value, % of reference activator effect, buffer zero
Outline: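 Test system – KCNQ1-expressing CHO cell line · Incubation – FluxOR dye loading 90 min, compound exposure 20 min, room temperature · Detection – FluxOR Tl+ flux fluorescence, 10 s baseline plus 110 s recording · Controls – buffer-only wells as 0% and R-L3 activator as 100%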

[3] = target: Potassium voltage-gated channel subfamily KQT member 1 (Homo sapiens) (UniProt P51787); assay: KCNQ1 channel current potentiators, confirmation, orthogonal assay for KCNQ1 potentiator project, IonWorks patch clamp, KCNQ1-CHO cells (AID 493184); conditions: automated patch clamp current, at 10 µM; stronger effect = higher value;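 on current potentiation: percent change of the same well's current before compound addition so 0% = no change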
Outline: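 Read-out: Percent current increase versus pre-compound level | Assay system: CHO cells carrying KCNQ1 | Measured by: Automated perforated-patch electrophysiology | Medium: External bath solution at pH 7.4 | Dosing: One dose, 10 µM final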

[4] = target: T1, Potassium voltage-gated channel subfamily E member 1 (Homo sapiens) + Potassium voltage-gated channel subfamily KQT member 1 (Homo sapiens) (UniProt P15382+P51787); assay: KCNQ1/KCNE1 complex potentiators, confirmation, selectivity assay for KCNQ1 potentiator project, thallium flux, CHO-K1 KCNQ1/E1 cells (AID 493186;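 active means mean duplicate activation above the buffer control mean plus 5 SD of those controls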); conditions: FluxOR thallium flux, at 10 µM; stronger effect = higher value
Outline: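 Test system: CHO-K1 cells with KCNQ1/E1; dosing: one test concentration; signal: FluxOR Tl+ flux fluorescence, kinetic read; incubation: 90-min dye loading then 20-min compound exposure, both at room temperature; read-out basis: percent of R-L3 effect over buffer; replication: duplicate wells per compound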

[5] = target: Potassium voltage-gated channel subfamily KQT member 1 (Homo sapiens) (UniProt P51787); assay: KCNQ1 potassium channel inhibitors, confirmation, cell-based, Tl flux, duplicate (AID 588353;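 active means primary screen active, with duplicate mean exceeding buffer control mean plus 3 SD of buffer wells, cut at about 28% in these data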;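 further: 0% = buffer control ratio and 100% = XE991 inhibitor control ratio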); conditions: KCNQ1 cell line, FluxOR thallium flux fluorescence, at 10 µM, stronger effect = higher value
Outline: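 Material: stable KCNQ1-expressing CHO cell line. Incubation: compound exposure 20 min at room temperature. Replication: duplicates, mean used. Control set: buffer and XE991. Evaluation: percent inhibition relative to buffer and XE991. Reagent: Tl2SO4 plus K2SO4 stimulus, each 12.5 mM in 5x stock. Measured by: thallium-sensitive FluxOR dye fluorescence.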

[6] = thallium flux effects in parental CHO cells, counter-screen for KCNQ1 inhibitor project, cell-based, Tl flux (AID 588366;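 active means mean of duplicate thallium-flux fluorescence ratios in parental host cells more than 5 SD below the buffer control mean, cut at about 0.38 in these data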;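 further: ratio is peak minus minimum fluorescence divided by baseline fluorescence; actives read low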); conditions: parental CHO-K1, FluxOR thallium flux fluorescence ratio; at 10 µM; stronger effect = lower value; zero means no signal rise above baseline
Outline: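 material = parental CHO-K1 cells lacking KCNQ1 channel expression | schedule = FluxOR dye loading 90 min, compound exposure 20 min, room temperature | technique = kinetic Tl+ flux fluorescence with FluxOR dye | controls = assay buffer-only wells as negative controls | replicates = each compound tested in duplicate wells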

[7] = target: Potassium voltage-gated channel subfamily KQT member 1 (Homo sapiens) (UniProt P51787); assay: KCNQ1 channel inhibitors, confirmation, orthogonal assay, cell-based, automated electrophysiology (AID 624120;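 active means KCNQ1 current drop exceeding 3 SD of negative control wells, seen in both duplicate runs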); conditions: KCNQ1-CHO cells, automated patch clamp current; at 10 µM
Outline: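 System: KCNQ1-expressing CHO cells; Medium: external buffer at pH 7.4; Probe or stimulus: 2,000 ms voltage steps to +40 mV from -80 mV; Compound: 10 µM final, single dose; Technique: automated perforated-patch voltage clamp using amphotericin B; Measure: percent change in steady-state +40 mV current, post- versus pre-compound; Benchmarks: negative controls; Replication: duplicates.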

[8] = target: Potassium voltage-gated channel subfamily KQT member 2 (Rattus norvegicus) (UniProt O88943); assay: KCNQ2 channel inhibition, selectivity assay for KCNQ1 inhibitor project, cell-based (AID 651746;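 active means mean percent inhibition of the KCNQ2 thallium signal more than 5 SD above the buffer-only control wells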;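 further: 0% = buffer control wells and 100% = XE-991 inhibitor control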); conditions: KCNQ2 cells, FluxOR thallium flux fluorescence, at 10 µM; stronger effect = higher value
[9] = target: T1, Potassium voltage-gated channel subfamily E member 1 (Homo sapiens) + Potassium voltage-gated channel subfamily KQT member 1 (Homo sapiens); assay: KCNQ1/KCNE1 channel inhibition, selectivity assay for KCNQ1 inhibitor project, CHO-K1 cells, thallium flux, FluxOR (AID 652147;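 active means mean percent inhibition of duplicate wells above the buffer-only control mean plus 3 SD of those controls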;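 further: 0% = buffer only wells and 100% = XE-991 inhibitor control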); conditions: FluxOR thallium flux fluorescence, at 10 µM; stronger effect = higher value
Outline: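 Assay system: KCNQ1/KCNE1 cells | Timing: FluxOR dye loading 90 min, compound exposure 20 min, both room temperature | Detection: Kinetic FluxOR thallium-sensitive fluorescence, 1 Hz sampling, 150 s post-stimulus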

T1 sequence (P51787 whole entry, looked up): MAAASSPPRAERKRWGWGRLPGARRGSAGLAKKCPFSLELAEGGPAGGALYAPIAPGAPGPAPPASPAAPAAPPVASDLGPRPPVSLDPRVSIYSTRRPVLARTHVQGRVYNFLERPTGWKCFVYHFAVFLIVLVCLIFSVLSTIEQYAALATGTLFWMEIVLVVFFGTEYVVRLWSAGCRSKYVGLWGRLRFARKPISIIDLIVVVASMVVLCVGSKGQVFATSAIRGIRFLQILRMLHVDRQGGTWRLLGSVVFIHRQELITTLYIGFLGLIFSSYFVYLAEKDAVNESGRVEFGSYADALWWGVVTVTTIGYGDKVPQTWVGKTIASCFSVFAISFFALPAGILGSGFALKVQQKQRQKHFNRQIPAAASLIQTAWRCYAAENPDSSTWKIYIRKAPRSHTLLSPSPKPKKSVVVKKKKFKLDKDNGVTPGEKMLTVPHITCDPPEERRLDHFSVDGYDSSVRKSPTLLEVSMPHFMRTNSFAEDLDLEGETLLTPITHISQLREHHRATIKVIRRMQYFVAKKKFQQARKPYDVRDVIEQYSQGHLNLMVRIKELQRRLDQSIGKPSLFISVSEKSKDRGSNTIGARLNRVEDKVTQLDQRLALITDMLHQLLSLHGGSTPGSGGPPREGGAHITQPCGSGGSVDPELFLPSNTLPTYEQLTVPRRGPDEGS
Chain of Potassium voltage-gated channel subfamily KQT member 1 (Homo sapiens) (P51787 whole entry, looked up): as above
Chain of Potassium voltage-gated channel subfamily KQT member 2 (Rattus norvegicus) (O88943 whole entry, looked up): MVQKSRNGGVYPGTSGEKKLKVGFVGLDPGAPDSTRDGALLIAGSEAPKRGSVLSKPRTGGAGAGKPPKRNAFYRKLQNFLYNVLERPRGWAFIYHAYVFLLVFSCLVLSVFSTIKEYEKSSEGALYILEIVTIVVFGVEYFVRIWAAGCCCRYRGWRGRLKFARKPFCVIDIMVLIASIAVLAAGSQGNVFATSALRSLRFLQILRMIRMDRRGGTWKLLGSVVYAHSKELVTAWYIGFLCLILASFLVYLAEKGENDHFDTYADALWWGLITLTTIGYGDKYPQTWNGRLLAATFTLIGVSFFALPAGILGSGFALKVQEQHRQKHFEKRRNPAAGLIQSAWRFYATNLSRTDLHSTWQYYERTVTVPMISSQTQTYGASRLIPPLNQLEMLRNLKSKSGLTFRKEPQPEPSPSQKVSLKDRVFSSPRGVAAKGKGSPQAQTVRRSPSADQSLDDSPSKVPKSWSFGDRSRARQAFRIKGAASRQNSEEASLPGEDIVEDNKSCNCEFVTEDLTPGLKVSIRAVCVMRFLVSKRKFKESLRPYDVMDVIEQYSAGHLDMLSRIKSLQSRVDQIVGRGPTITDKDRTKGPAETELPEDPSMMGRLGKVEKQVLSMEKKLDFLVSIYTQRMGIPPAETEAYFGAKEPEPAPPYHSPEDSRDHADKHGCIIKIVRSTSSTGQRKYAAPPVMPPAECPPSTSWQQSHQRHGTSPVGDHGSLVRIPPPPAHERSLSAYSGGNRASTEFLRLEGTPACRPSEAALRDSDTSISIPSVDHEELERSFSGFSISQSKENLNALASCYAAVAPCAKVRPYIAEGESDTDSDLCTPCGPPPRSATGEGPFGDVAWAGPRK

With N#Cc1ccc2ccn(CC(=O)NCc3ccccc3)c2c1 as the compound, how does the outcome [1] read?
Its outcome is “inactive”.

And the outcome [2]?
Its outcome is “inactive”.

What about the outcome [3] of the same compound?
Its outcome is “inactive”.

With COC(=O)C1CCN(C(=O)Nc2ccc(OC)cc2)CC1 as the compound, how does the activation [1] read?
The activation was 144% (active).

And the potentiation [2]?
Its potentiation is 33% (active).

And the outcome [3]?
Its outcome is “inactive”.

Which outcome [1] does the source give for COc1ccc(C2c3ccc4ccccc4c3Oc3ncn(CCCO)c(=N)c32)cc1OC (centres undefined) here?
The outcome was “inactive”.

What about the outcome [2] of the same compound?
Its outcome is “inactive”.

What about the outcome [3] of the same compound?
Its outcome is “inactive”.

What about the outcome [4] of the same compound?
The outcome was “inactive”.

Which outcome [1] does the source give for Cc1cccc(N(CC(=O)NC2CCCC2)C(=O)c2csnn2)c1C here?
Its outcome is “inactive”.

What about the outcome [2] of the same compound?
Its outcome is “inactive”.

And the outcome [3]?
Its outcome is “inactive”.

What does the source list for Cc1ccc(NC(=O)Cn2nc(C)c3ccccc3c2=O)c(C)c1?
outcome [1]: inactive; outcome [2]: inactive; outcome [3]: inactive

With O=C(c1ccc(COc2c(F)c(F)cc(F)c2F)o1)N1CCN(c2ccc(Cl)cc2)CC1 as the compound, how does the outcome [1] read?
The outcome was “inactive”.

And the outcome [2]?
Its outcome is “inactive”.

And the outcome [3]?
Its outcome is “inactive”.

With O=C(NNc1c2ccccc2nc2ccccc12)c1ccccc1Cl as the compound, how does the outcome [1] read?
The outcome was “inactive”.

What about the outcome [2] of the same compound?
Its outcome is “inactive”.

What about the outcome [3] of the same compound?
The outcome was “inactive”.

Which inhibition [5] does the source give for CCn1c(C)c(C)c2cc(C(=O)N3CCN(c4cccc(C)c4C)CC3)ccc21 here?
Its inhibition is 106% (active).

And the fluorescence ratio (Tl flux) [6]?
The fluorescence ratio (Tl flux) was 0.475.

What about the outcome [7] of the same compound?
The outcome was “inactive”.

What about the inhibition [8] of the same compound?
Its inhibition is 66.3% (active).

What about the inhibition [9] of the same compound?
Its inhibition is 180% (active).

Which outcome [1] does the source give for O=C(NC(=S)Nc1ccc(Br)cn1)c1cccs1 here?
The outcome was “inactive”.

And the outcome [2]?
Its outcome is “inactive”.

And the outcome [3]?
Its outcome is “inactive”.

Which results are given for CCOC(=O)c1sc(NC(=O)c2ccccc2C(=O)O)c(C(=O)OCC)c1C?
outcome [1]: inactive; outcome [2]: inactive; outcome [3]: inactive

Which results are given for S=c1[nH]nc(-c2ccccc2)n1/N=C/c1ccc(-c2ccccc2Cl)o1?
outcome [1]: inactive; outcome [2]: inactive; outcome [3]: inactive; outcome [4]: inactive

Which outcome [1] does the source give for COc1cccc(CN2CCN(Cc3cc4ccccc4[nH]3)CC2CCO)c1 (centres undefined) here?
The outcome was “inactive”.

And the potentiation [2]?
The potentiation was 20% (active).

And the outcome [3]?
The outcome was “inactive”.

And the outcome [4]?
The outcome was “inactive”.

Which results are given for Cc1cccc(N2CCN(C(=O)c3cnn4c(C(F)F)cc(-c5ccccc5)nc34)CC2)c1C?
inhibition [5]: 146% (active); fluorescence ratio (Tl flux) [6]: 0.416; outcome [7]: inactive; inhibition [8]: 115% (active)

For O=C(c1nnsc1S(=O)c1ccc(Cl)cc1)N1CCOCC1 (centres undefined), which outcome [1] is on record?
Its outcome is “inactive”.

And the potentiation [2]?
Its potentiation is 17.5% (active).

What about the outcome [3] of the same compound?
The outcome was “inactive”.

And the outcome [4]?
Its outcome is “inactive”.

Which activation [1] does the source give for CNCCC=C1c2ccccc2CCc2ccccc21 here?
The activation was 150% (active).

What about the potentiation [2] of the same compound?
Its potentiation is 76% (active).

What about the outcome [3] of the same compound?
Its outcome is “inactive”.

With O=C(OCc1ccccc1)C1=NNC2C(=O)N(c3ccccc3)C(=O)C12 (centres undefined) as the compound, how does the outcome [1] read?
Its outcome is “inactive”.

What about the outcome [2] of the same compound?
The outcome was “inactive”.

What about the outcome [3] of the same compound?
The outcome was “inactive”.

And the outcome [4]?
The outcome was “inactive”.

With CCc1ccc(C2c3[nH]c4ccccc4c3CCN2C(=O)CN2CCN(CC)CC2)cc1 (centres undefined) as the compound, how does the outcome [1] read?
Its outcome is “inactive”.

What about the outcome [2] of the same compound?
Its outcome is “inactive”.

And the outcome [3]?
Its outcome is “inactive”.

Which outcome [1] does the source give for CC(C)(C)c1ccc(CN2N=Nc3ccccc3S2(=O)=O)cc1 here?
Its outcome is “inactive”.

What about the outcome [2] of the same compound?
The outcome was “inactive”.

What about the outcome [3] of the same compound?
Its outcome is “inactive”.

Which results are given for COC(=O)c1ccc(CSc2nnc(SCc3ccc(C(=O)OC)o3)s2)o1?
outcome [1]: inactive; outcome [2]: inactive; outcome [3]: inactive

Which outcome [1] does the source give for CCCn1c(SCC(=O)Nc2cccc(NC(C)=O)c2)nnc1C(C)C here?
Its outcome is “inactive”.

What about the outcome [2] of the same compound?
The outcome was “inactive”.

What about the outcome [3] of the same compound?
The outcome was “inactive”.

Which results are given for CCN(CC)CC(=O)Nc1sc2c(c1C(=O)c1ccccc1C)CCC2?
inhibition [5]: 104% (active); fluorescence ratio (Tl flux) [6]: 0.444; outcome [7]: inactive; inhibition [8]: 89% (active); inhibition [9]: 168% (active)

For O=C(NC(=S)Nc1nc2c(ccc3ccccc32)s1)c1cccs1, which outcome [1] is on record?
The outcome was “inactive”.

And the potentiation [2]?
Its potentiation is 81% (active).

And the outcome [3]?
Its outcome is “inactive”.

What about the outcome [4] of the same compound?
The outcome was “inactive”.

What does the source list for O=C(NC(=S)NC1CCCc2ccccc21)c1ccc(F)cc1 (centres undefined)?
outcome [1]: inactive; potentiation [2]: 19.5% (active); outcome [3]: inactive; outcome [4]: inactive

For S=c1[nH]c2ccccc2c2ccccc12, which activation [1] is on record?
Its activation is 148% (active).

And the outcome [2]?
The outcome was “inactive”.

And the outcome [3]?
Its outcome is “inactive”.

Which outcome [1] does the source give for Cc1cc(N2CCOCC2)nc(SCC(=O)c2ccc(Cl)cc2)n1 here?
The outcome was “inactive”.

What about the outcome [2] of the same compound?
Its outcome is “inactive”.

And the outcome [3]?
The outcome was “inactive”.

With CCc1ccc(NC(=O)C2CCN(C(=O)[C@@H]3Cc4ccccc4CN3)CC2)cc1 as the compound, how does the outcome [1] read?
The outcome was “inactive”.

What about the outcome [2] of the same compound?
The outcome was “inactive”.

And the outcome [3]?
Its outcome is “inactive”.

What does the source list for CCOC(=O)c1cnc(SC)nc1Sc1ccc(Cl)cc1Cl?
inhibition [5]: 97.5% (active); fluorescence ratio (Tl flux) [6]: 0.406; outcome [7]: inactive; inhibition [8]: 93% (active); inhibition [9]: 111% (active)

Which outcome [1] does the source give for Cc1ccc(-c2nn(-c3ccccc3)cc2/C=N/n2c(-c3cccs3)n[nH]c2=S)cc1 here?
Its outcome is “inactive”.

And the potentiation [2]?
The potentiation was 23% (active).

What about the outcome [3] of the same compound?
Its outcome is “inactive”.

What about the outcome [4] of the same compound?
The outcome was “inactive”.

With COc1ccc(OC)c(Nc2cc3ccccc3c(=O)[nH]2)c1 as the compound, how does the outcome [1] read?
The outcome was “inactive”.

What about the outcome [2] of the same compound?
Its outcome is “inactive”.

What about the outcome [3] of the same compound?
The outcome was “inactive”.

What about the outcome [4] of the same compound?
The outcome was “inactive”.

For CC1(c2ccc(OC(F)F)cc2)NC(=O)N(CC(=O)Nc2ccccc2)C1=O (centres undefined), which outcome [1] is on record?
The outcome was “inactive”.

And the outcome [2]?
Its outcome is “inactive”.

What about the outcome [3] of the same compound?
The outcome was “inactive”.

What about the outcome [4] of the same compound?
The outcome was “inactive”.

With Cn1c(=O)c2c(ncn2CC(=O)OCC(=O)Nc2cc(Cl)ccc2Cl)n(C)c1=O as the compound, how does the outcome [1] read?
The outcome was “inactive”.

What about the outcome [2] of the same compound?
Its outcome is “inactive”.

What about the outcome [3] of the same compound?
The outcome was “inactive”.

Which results are given for Cc1ccc(/C=C2\SC(=S)N(NS(=O)(=O)c3ccc(C)cc3)C2=O)cc1?
outcome [1]: inactive; potentiation [2]: 25.5% (active); current potentiation [3]: 21.1% (active); outcome [4]: inactive
